From ChEMBL document CHEMBL4261487, “Small structural changes of the imidazopyridine diacylglycerol acyltransferase 2 (DGAT2) inhibitors produce an improved safety profile” (Medchemcomm, 2017)

Key:
Rattus norvegicus [1] = test: Unbound Cmax in Wistar Han IGS rat at 30 mg/kg, po qd administered for 1 month; type: ADME, organism-based; settings: in vivo
Method in brief: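 Wistar Han rats were dosed orally once daily for 14 days (exploratory, 5/sex/dose) or 1 month (toxicity, 10/sex/dose). Toxicokinetic satellite animals (3–4/sex/dose) were used, and steady-state systemic exposure is given as the mean of male and female values combined.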

Canis familiaris [2] = test: Toxicity in telemetered beagle dog assessed as increase in diastolic pressure at 75 mg/kg administered via oral gavage measured over 24 hrs; type: organism-based, Canis lupus familiaris; settings: in vivo
Canis familiaris [3] = test: In vivo inhibition of DGAT2 in beagle dog assessed as coverage of in vitro IC50 for dog DGAT2 at 300 mg/kg, po qd administered for 14 days; type: functional, Canis lupus familiaris; design: scale not given: the % may be the effect or the level left
Method in brief: (§1)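 Beagle dogs, once-daily oral dosing for 14 days or 1 month; systemic exposure with sexes combined; coverage is the average % above dog DGAT2 IC50 at steady state over the 24 h dosing interval.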

Canis familiaris [4] = test: Toxicity in beagle dog assessed as renal tubular degeneration at 300 mg/kg, po qd administered for 14 days; type: organism-based, Canis lupus familiaris; settings: in vivo, 336 h
Rattus norvegicus [5] = test: In vivo inhibition of DGAT2 in Wistar Han IGS rat assessed as coverage of in vitro IC50 for rat DGAT2 at 500 mg/kg, po qd administered for 14 days; type: functional; design: scale not given: the % may be the effect or the level left
Method in brief: (§2)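 Wistar Han rats, once-daily oral dosing for 14 days (exploratory, 5/sex/dose) or 1 month (10/sex/dose); toxicokinetics in 3–4/sex/dose with sexes combined; coverage is the average % above rat DGAT2 IC50 at steady state over the 24 h dosing interval.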

Canis familiaris [6] = test: Toxicity in telemetered beagle dog assessed as change in blood pressure at 5 mg/kg administered via oral gavage measured over 24 hrs; type: organism-based, Canis lupus familiaris; settings: in vivo
Canis familiaris [7] = test: In vivo inhibition of DGAT2 in beagle dog assessed as coverage of in vitro IC50 for dog DGAT2 at 100 to 150 mg/kg, po qd administered for 1 month; type: functional, Canis lupus familiaris; design: scale not given: the % may be the effect or the level left; method in brief: as §1
Canis familiaris [8] = test: Toxicity in telemetered beagle dog assessed as foamy white salivation at 75 mg/kg administered via oral gavage measured within 4 hrs of dosing; type: organism-based, Canis lupus familiaris; settings: in vivo
Canis familiaris [9] = test: Unbound Cmax in telemetered beagle dog at 75 mg/kg administered via oral gavage measured over 24 hrs; type: ADME, organism-based, Canis lupus familiaris; settings: in vivo
Method in brief: (§3)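 Telemetered Beagle dogs given oral doses, with blood pressure and heart rate monitored after dosing alongside plasma exposure.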

Canis familiaris [10] = test: Unbound AUC in beagle dog at 100 to 150 mg/kg, po qd administered for 1 month; type: ADME, organism-based, Canis lupus familiaris; settings: in vivo
Method in brief: (§4)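 Beagle dogs were dosed orally once daily in a 14-day exploratory study or 1-month toxicity studies. Steady-state systemic exposure over the 24 h dosing interval is reported as the mean of male and female values combined.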

Canis familiaris [11] = test: Toxicity in po dosed telemetered beagle dog assessed as increase in heart rate measured over 24 hrs; type: organism-based, Canis lupus familiaris; settings: in vivo
Canis familiaris [12] = test: Unbound AUC in beagle dog at 75 mg/kg, po qd administered for 14 days; type: ADME, organism-based, Canis lupus familiaris; settings: in vivo, 336 h; method in brief: as §4
Canis familiaris [13] = test: Toxicity in beagle dog assessed as decrease in body weight at 150 mg/kg, po qd administered for 10 days; type: organism-based, Canis lupus familiaris; settings: in vivo, 240 h
Rattus norvegicus [14] = test: Toxicity in Wistar Han IGS rat at 100 mg/kg, po qd administered for 14 days; type: organism-based; settings: in vivo, 336 h
Method in brief: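 Wistar Han rats, daily oral dosing for 14 days (5/sex/dose) or 1 month (10/sex/dose); microscopic findings reported as incidence by sex, plus organ weights.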

Canis familiaris [15] = test: Unbound Cmax in beagle dog at 2 mg/kg, po qd administered for 1 month; type: ADME, organism-based, Canis lupus familiaris; settings: in vivo; method in brief: as §4
Canis familiaris [16] = test: Toxicity in telemetered beagle dog assessed as increase in heart rate at 75 mg/kg administered via oral gavage measured over 24 hrs; type: organism-based, Canis lupus familiaris; settings: in vivo
Canis familiaris [17] = test: Toxicity in beagle dog assessed as body weight gain at 150 mg/kg, po qd administered for 10 days; type: organism-based, Canis lupus familiaris; settings: in vivo, 240 h
Canis familiaris [18] = test: Toxicity in telemetered beagle dog assessed as increase in systolic pressure at 10 mg/kg administered via oral gavage measured over 24 hrs; type: organism-based, Canis lupus familiaris; settings: in vivo
Rattus norvegicus [19] = test: In vivo inhibition of DGAT2 in Wistar Han IGS rat assessed as coverage of in vitro IC50 for rat DGAT2 at 300 mg/kg, po qd administered for 1 month; type: functional; design: scale not given: the % may be the effect or the level left; method in brief: as §2
Canis familiaris [20] = test: Toxicity in telemetered beagle dog assessed as change in heart rate at 5 mg/kg administered via oral gavage measured over 24 hrs; type: organism-based, Canis lupus familiaris; settings: in vivo
Canis familiaris [21] = test: Toxicity in telemetered beagle dog assessed as increase in heart rate at 25 mg/kg administered via oral gavage measured over 24 hrs; type: organism-based, Canis lupus familiaris; settings: in vivo
Canis familiaris [22] = test: Unbound Cmax in beagle dog […] at 300 mg/kg, po qd administered for 14 days; type: ADME, organism-based, Canis lupus familiaris; settings: in vivo, 336 h
Method in brief: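 Exploratory 14-day dog toxicity study with daily oral dosing. Toxicokinetic exposure is reported as the mean with male and female systemic values combined.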

Canis familiaris [23] = test: Toxicity in beagle dog assessed as decrease in food consumption at 150 mg/kg, po qd administered for 10 days; type: organism-based, Canis lupus familiaris; settings: in vivo, 240 h
Rattus norvegicus [24] = test: In vivo inhibition of DGAT2 in Wistar Han IGS rat assessed as coverage of in vitro IC50 for rat DGAT2 at 100 mg/kg, po qd administered for 14 days; type: functional; design: scale not given: the % may be the effect or the level left; method in brief: as §2
Canis familiaris [25] = test: Toxicity in telemetered beagle dog assessed as increase in heart rate at 50 mg/kg administered via oral gavage measured up to 9 hrs of post dosing; type: organism-based, Canis lupus familiaris; settings: in vivo
[26] = Half life in beagle dog at 5 mg/kg, po; type: ADME, organism-based, Canis lupus familiaris; settings: in vivo
Canis familiaris [27] = test: Unbound Cmax in telemetered beagle dog at 50 mg/kg administered via oral gavage measured over 24 hrs; type: ADME, organism-based, Canis lupus familiaris; settings: in vivo; method in brief: as §3
[28] = Ratio of Cmax in beagle dog at 10 mg/kg, po qd administered for 1 month to IC50 for in vitro inhibition of dog DGAT2; type: organism-based, Canis lupus familiaris; settings: in vivo
Method in brief: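 One-month toxicity study in Beagle dogs with N = 2/sex/dose. Plasma exposure at each dose level was referenced to the dog DGAT2 enzymatic IC50, reported as the geometric mean of at least three replicates.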

[29] = target: T1, Diacylglycerol O-acyltransferase 2 (Canis lupus familiaris, UniProt A0A8I3NDW2); test: Inhibition of dog DGAT2
T1 sequence (A0A8I3NDW2 whole entry): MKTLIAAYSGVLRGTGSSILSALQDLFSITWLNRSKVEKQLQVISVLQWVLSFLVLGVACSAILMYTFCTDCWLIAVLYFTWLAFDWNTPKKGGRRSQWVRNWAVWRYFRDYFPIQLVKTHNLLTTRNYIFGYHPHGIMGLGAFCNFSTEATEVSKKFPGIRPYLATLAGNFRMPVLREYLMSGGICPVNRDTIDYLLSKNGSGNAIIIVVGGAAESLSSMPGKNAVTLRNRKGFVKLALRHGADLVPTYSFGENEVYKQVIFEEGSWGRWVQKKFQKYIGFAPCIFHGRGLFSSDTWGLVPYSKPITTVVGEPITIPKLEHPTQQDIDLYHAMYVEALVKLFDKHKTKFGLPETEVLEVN

Canis familiaris [30] = test: Toxicity in beagle dog at 3 to 30 mg/kg, po qd administered for 1 month; type: organism-based, Canis lupus familiaris; settings: in vivo
Canis familiaris [31] = test: Toxicity in telemetered beagle dog assessed as increase in diastolic pressure at 25 mg/kg administered via oral gavage measured during 4 hrs of post dosing; type: organism-based, Canis lupus familiaris; settings: in vivo
Canis familiaris [32] = test: In vivo inhibition of DGAT2 in beagle dog assessed as coverage of in vitro IC50 for dog DGAT2 at 3 mg/kg, po qd administered for 1 month; type: functional, Canis lupus familiaris; design: scale not given: the % may be the effect or the level left; method in brief: as §1
[33] = Volume of distribution at steady state in beagle dog at 1 mg/kg, iv; type: ADME, organism-based, Canis lupus familiaris; settings: in vivo, read-out: Vdss
Method in brief: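 Male Beagle dogs, single iv dose, crystalline form of compound; value is the mean of two experiments.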

For `CS(=O)(=O)O.O=C([C@@H]1CCCN(c2ccc3nc(C4(n5cc(Cl)cn5)CC4)[nH]c3n2)C1)N1CCCC1`, the fCmax (Rattus norvegicus [1]) was 2020 nM, the Activity (Canis familiaris [2]) was 6 mmHg and the Activity (Canis familiaris [3]) was >99%. For the same compound, the Activity (Canis familiaris [4]) was “Toxic”, the Activity (Rattus norvegicus [5]) was >99% and the Activity (Canis familiaris [6]) was “Non-Toxic”. For the same compound, the Activity (Canis familiaris [7]) was >99%, the Activity (Canis familiaris [8]) was “Toxic” and the fCmax (Canis familiaris [9]) was 7.51 µM. For the same compound, the fAUC (Canis familiaris [10]) was 92600 ng·h/mL, the Activity (Canis familiaris [11]) was “Dose-dependent effect” and the fAUC (Canis familiaris [12]) was 24800 ng·h/mL. The Activity (Canis familiaris [13]) was “Toxic”, the Activity (Rattus norvegicus [14]) was “Non-Toxic” and the fCmax (Canis familiaris [15]) was 305 nM. The Activity (Canis familiaris [16]) was 8 to 30 bpm, the Activity (Canis familiaris [17]) was “Toxic” and the Activity (Canis familiaris [18]) was 3 mmHg. For the same compound, the Activity (Rattus norvegicus [19]) was >99%, the Activity (Canis familiaris [20]) was “Non-Toxic” and the Activity (Canis familiaris [21]) was 6 to 20 bpm. For the same compound, the fCmax (Canis familiaris [22]) was 15.3 µM, the Activity (Canis familiaris [23]) was “Toxic” and the Activity (Rattus norvegicus [24]) was 98%.

For `C[C@@H](c1nc2ccc(N3CCC[C@@H](C(=O)N4CCCC4)C3)nc2[nH]1)n1cc(Cl)cn1`, the Activity (Canis familiaris [25]) was 15 bpm, the half-life [26] was 3 h and the fCmax (Canis familiaris [27]) was 4.7 µM. The Ratio [28] was 31, the IC50 [29] was 41 nM and the Activity (Canis familiaris [30]) was “Non-Toxic”. The Activity (Canis familiaris [31]) was 5 mmHg, the Activity (Canis familiaris [32]) was 65% and the Vd [33] was 0.54 L/kg.
